Sampled rows, rich in hits. Any-hit rate of the full collection: about 2%.
T cell HTS: T cell immune modulators affecting CD8 T cell-vesicle binding; 0.068% of 330,000 active; AID 2052; response (vesicle binding), % at 7 µM; 2C CD8+ T cell-vesicle binding, flow cytometry; active compounds read low;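 active means response, share of CD8 T cells binding vesicles, and their 90th percentile fluorescence all below set limits, cut at about 80% in these data, passing the limit was not always enough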;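 further: values below 100% mean blocked vesicle binding to the CD8+ T cells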
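Material: 2C TCR transgenic mouse naive CD8+ T cells, MACS-purified. Also added: QL9-charged Drosophila Ld/ICAM-1/B7-1 vesicles. Timing: binding 1.5 h at 37 °C. Measured by: high-throughput flow cytometry with anti-B7-1 and anti-CD8 staining. Read-out: percent CD8+ FL2 mean versus row control. Controls: Unloaded micro-vesicles (low), QL9 vesicles with 0.7% DMSO (high).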
NR2E3 ag-1: activates human photoreceptor nuclear receptor NR2E3 | GST-NR2E3/biotin-RetCOR TR-FRET, 1536-well | inhibition of corepressor binding, % at 4.78 µM | AID 2300 | 0.12% of 320,000 active;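 active means percent inhibition above the cutoff of mean plus 3 SD of all tested compounds, set per screening campaign, cut at about 20% in these data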;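 further: 0% = DMSO wells and 100% = biotin wells as full block of FRET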
Target sequence (Q9Y5X4 whole entry, looked up): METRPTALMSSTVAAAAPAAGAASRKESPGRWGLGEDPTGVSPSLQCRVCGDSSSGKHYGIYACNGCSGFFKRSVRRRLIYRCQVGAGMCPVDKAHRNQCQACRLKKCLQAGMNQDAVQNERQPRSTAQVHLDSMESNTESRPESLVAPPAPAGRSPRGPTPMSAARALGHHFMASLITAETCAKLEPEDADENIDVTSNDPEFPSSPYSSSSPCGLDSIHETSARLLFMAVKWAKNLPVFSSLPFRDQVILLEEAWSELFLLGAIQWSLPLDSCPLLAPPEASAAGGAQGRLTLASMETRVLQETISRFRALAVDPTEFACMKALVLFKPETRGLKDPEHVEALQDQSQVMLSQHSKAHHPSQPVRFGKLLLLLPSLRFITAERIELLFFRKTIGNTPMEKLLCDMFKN
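Assay system: NR2E3–RetCOR corepressor complex. Quantity: 1.35 nM GST-NR2E3. Buffer or medium: pH 7.5 Tris-based buffer. Reagent: biotinylated RetCOR corepressor at 7 nM final. Schedule: 5 h at 4 °C. Detection: TR-FRET, emission read at 617 and 671 nm. Replicates: one well per compound, singlicate testing.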
Myeloid diff 2: myeloid differentiation induction; ER-HoxA9 myeloid progenitors, lysozyme-GFP differentiation, flow cytometry; calls only at 10 µM; 1% of 360,000 active; AID 624256;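 active means normalized GFP-positive differentiation at or above the plate's own cutoff, the solvent-only control mean plus 3 SD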;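 further: cells exposed to compound for four days before flow analysis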
NR2E3 ag-2: activates human NR2E3 receptor | Q9Y5X4 | CHO-S Gal4-NCOR/VP16-NR2E3 two-hybrid, luciferase | inhibition of corepressor binding, % at 3.98 µM | 0.35% of 360,000 active;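 active means inhibition above the mean of all tested compounds plus 3 SD, cut at about 70% in these data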;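 further: 0% = DMSO with NR2E3 transfected cells and 100% = cells lacking NR2E3 construct; higher means lower luciferase signal from less NR2E3 corepressor binding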
GAA850 FXN act: frataxin GAA850 promoter activation; HEK293 lucGAA850 FXN promoter luciferase reporter, 24 h; percent of 10 µM SAHA response; activation, % at 6 µM; 0.56% of 360,000 active; AID 540364;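 active means activation above the average of all compounds screened plus 3 SD, cutoff fixed separately per campaign, cut at about 7.5% in these data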;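 further: 0% = DMSO wells and 100% = 10 µM SAHA wells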
Active calls of the source: *.

What do the screens show for `CC(=O)CSc1nnc(-c2ccc3c(c2)OCO3)o1`?
T cell HTS: 263.9; NR2E3 ag-1: 1.3; Myeloid diff 2: inactive; NR2E3 ag-2: -120.1; GAA850 FXN act: 0.8

How did CSc1ccc(C(O)c2ncc(-c3ccccc3F)[nH]2)cc1 (stereo not given) do in these assays?
Myeloid diff 2: inactive; NR2E3 ag-2: -37.8; GAA850 FXN act: 1.6

What do the screens show for `CCOc1ccc(C2C(C#N)=C(N)SC(N)=C2C#N)cc1OCC`?
T cell HTS: 185.4; NR2E3 ag-1: 11.8; Myeloid diff 2: active; NR2E3 ag-2: -19.1; GAA850 FXN act: -0.9

Results for COc1ccc(OC)c(C2=NOC(C(=O)Nc3cccc(C(C)=O)c3)C2)c1 (stereo not given) ?
T cell HTS: 268.7; NR2E3 ag-1: -0.4; Myeloid diff 2: active; NR2E3 ag-2: 3.0; GAA850 FXN act: 3.0

How did Cc1cnc(C(=O)N(c2ccccc2)C(c2ccccc2)c2nc3ccccc3[nH]2)cn1 (stereo not given) do in these assays?
Myeloid diff 2: inactive; NR2E3 ag-2: -67.1

What do the screens show for `CCOC(=O)COn1c(=O)c[n+]([O-])c2ccccc21`?
T cell HTS: 199.7; NR2E3 ag-1: 1.2; Myeloid diff 2: active; NR2E3 ag-2: -24.5; GAA850 FXN act: 0.5

Results for CCCNC(=O)c1ccc2c(=O)c(O)c(-c3ccsc3)[nH]c2c1 ?
T cell HTS: 566.5; NR2E3 ag-1: -5.9; Myeloid diff 2: active; NR2E3 ag-2: 13.6; GAA850 FXN act: -0.9

Results for Cc1cccc(/C=N/n2c(C)nc3ccccc3c2=O)c1 ?
T cell HTS: 96.0; NR2E3 ag-1: -0.1; Myeloid diff 2: inactive; NR2E3 ag-2: -0.4; GAA850 FXN act: 0.6

How did O=C(CCn1c(=O)oc2cc(Cl)ccc21)Nc1ccc(N2CCOCC2)cc1 do in these assays?
T cell HTS: 246.8; NR2E3 ag-1: 1.0; Myeloid diff 2: active; NR2E3 ag-2: 7.9; GAA850 FXN act: -0.5

How did COc1ccc(C2C(C(=O)c3ccco3)=C(O)C(=O)N2CCc2ccccc2)cc1OC (stereo not given) do in these assays?
T cell HTS: 250.5; NR2E3 ag-1: 5.5; Myeloid diff 2: active; NR2E3 ag-2: -5.6; GAA850 FXN act: 2.1

What do the screens show for `CC(C)(C)C(=O)N1CCN(c2ccc(NC(=O)c3ccc([N+](=O)[O-])o3)cc2)CC1`?
T cell HTS: 318.6; NR2E3 ag-1: 7.4; Myeloid diff 2: inconclusive; NR2E3 ag-2: 1.3; GAA850 FXN act: 5.3

Results for CC1=Nc2ccccc2/C1=C\c1nc(-c2ccccc2)oc1O ?
T cell HTS: 224.9; NR2E3 ag-1: 1.9; Myeloid diff 2: inactive; NR2E3 ag-2: -42.6; GAA850 FXN act: 2.0

Results for COc1cc(C)ccc1S(=O)(=O)NC(=O)C1(C)CCN1C(=O)C1(c2ccc(Cl)cc2)CCC1 (stereo not given) ?
Myeloid diff 2: inactive; NR2E3 ag-2: 3.6; GAA850 FXN act: 1.1

How did CC(C)Cc1nnc(NC(=O)CCC(=O)N2CCN(c3ccccc3)CC2)s1 do in these assays?
T cell HTS: 26.2; NR2E3 ag-1: 0.9; Myeloid diff 2: inactive; NR2E3 ag-2: -6.1; GAA850 FXN act: 1.1

Results for COc1ccc(/C=C/CN2CCN(CCc3ccccc3)C(CCO)C2)cc1 (stereo not given) ?
T cell HTS: 171.5; NR2E3 ag-1: 2.4; Myeloid diff 2: active; NR2E3 ag-2: 0.6; GAA850 FXN act: 1.7

How did Oc1ccc(Br)cc1/C=N/NC(=S)NCCc1ccccc1 do in these assays?
T cell HTS: 184.7; NR2E3 ag-1: 0.8; NR2E3 ag-2: -13.3; GAA850 FXN act: 0.3

What do the screens show for `O=c1cc(-c2ccccc2[N+](=O)[O-])oc2ccccc12`?
T cell HTS: 316.4; NR2E3 ag-1: -3.6; Myeloid diff 2: active; NR2E3 ag-2: -23.9; GAA850 FXN act: -0.7

What do the screens show for `CC(=O)Nc1sc2c(c1C(c1ccccc1Cl)N1CCN(CCO)CC1)CCCC2` (stereo not given)?
T cell HTS: 188.3; NR2E3 ag-1: 1.6; Myeloid diff 2: active; NR2E3 ag-2: -0.2; GAA850 FXN act: -5.0

Results for CCCCCCC[C@@H](C/C=C/CCC(=O)N(C)C/C(=C/Cl)C/C(=C\C(=O)N1CC(OC)=CC1=O)OC)OC ?
T cell HTS: inactive; Myeloid diff 2: inactive; NR2E3 ag-2: 13.6; GAA850 FXN act: 6.2

Results for O=C(CNc1ccccc1)N/N=C/c1ccc2c(c1)OCO2 ?
T cell HTS: 406.7; NR2E3 ag-1: 1.9; Myeloid diff 2: inactive; NR2E3 ag-2: -14.6; GAA850 FXN act: 0.2

What do the screens show for `CCCCNC(=O)c1cc2c(=O)n3cccc(C)c3nc2n(Cc2ccccc2)c1=N`?
T cell HTS: 164.8; NR2E3 ag-1: 1.6; Myeloid diff 2: active; NR2E3 ag-2: -3.8; GAA850 FXN act: 1.2

What do the screens show for `C/C=C/c1ccc(OCCCCOc2ccccc2C(C)=O)c(OC)c1`?
T cell HTS: 219.6; NR2E3 ag-1: 1.2; Myeloid diff 2: inactive; NR2E3 ag-2: -14.6; GAA850 FXN act: -0.3

How did COc1ccc2[nH]c(=O)c(CN(C(=O)C(C)C)c3ccccc3OC)cc2c1 do in these assays?
T cell HTS: 330.3; NR2E3 ag-1: 3.5; Myeloid diff 2: active; NR2E3 ag-2: -47.4; GAA850 FXN act: -1.6

What do the screens show for `O=C(Nc1cccnc1)c1ccc2nc(-c3ccccc3)c(-c3ccccc3)nc2c1`?
T cell HTS: 317.8; NR2E3 ag-1: -0.8; Myeloid diff 2: active; NR2E3 ag-2: -30.1; GAA850 FXN act: -1.1

Results for CC1CCc2nc(N)c(C#N)c(-c3ccncc3)c2C1 (stereo not given) ?
T cell HTS: 426.9; NR2E3 ag-1: -0.1; Myeloid diff 2: active; NR2E3 ag-2: 10.2; GAA850 FXN act: 1.2

How did O=C1c2ccccc2-n2c1nc1ccccc1c2=O do in these assays?
T cell HTS: 234.1; NR2E3 ag-1: 3.1; Myeloid diff 2: active; NR2E3 ag-2: 46.3; GAA850 FXN act: 2.4

What do the screens show for `Cc1ccccc1CCNC(=O)c1ccc(Cl)c(S(=O)(=O)N2CC(C)OC(C)C2)c1` (stereo not given)?
T cell HTS: 59.6; NR2E3 ag-1: -1.0; Myeloid diff 2: inactive; NR2E3 ag-2: -1.8; GAA850 FXN act: -4.6

Results for O=C(N/N=C/C=C/c1ccccc1)C(O)c1ccccc1 (stereo not given) ?
T cell HTS: 399.1; NR2E3 ag-1: 1.3; NR2E3 ag-2: -29.1; GAA850 FXN act: 4.0

How did CCOc1ccccc1N1CCN(C(=O)c2cc(-c3cccnc3)nc3c(Cl)cccc23)CC1 do in these assays?
T cell HTS: 218.1; NR2E3 ag-1: -0.5; Myeloid diff 2: active; NR2E3 ag-2: -39.9; GAA850 FXN act: 1.6

How did CN1CCN(C(=O)c2cnc(Cc3c[nH]c4ccccc34)c(I)c2)CC1 do in these assays?
Myeloid diff 2: inactive; NR2E3 ag-2: -3.4; GAA850 FXN act: -0.5

How did C=CCOc1ccc(C2NC(=S)NC(c3ccccc3)=C2C(C)=O)cc1OC (stereo not given) do in these assays?
T cell HTS: 27.2*; NR2E3 ag-1: -0.7; Myeloid diff 2: inactive; NR2E3 ag-2: -15.1; GAA850 FXN act: 0.2

Results for COc1ccc(CC(=O)NC(=S)Nc2cccc(C)c2)cc1 ?
T cell HTS: 195.0; NR2E3 ag-1: 2.5; Myeloid diff 2: active; NR2E3 ag-2: 0.0; GAA850 FXN act: 2.1
